One test deals with M14. The test is described as follows: Antiproliferative activity against human M14 cells after 48 hrs by MTT assay. Type of test: functional, cell-based. To be noted: M14, 48 h. On the technique in general: Formazan colour is commonly taken as a measure of viable cells.
The test system of a further test is SK-MEL-5. The test can be described thus: Antiproliferative activity against human SK-MEL-5 cells after 48 hrs by MTT assay. The format is functional, cell-based. The conditions noted are these: SK-MEL-5, 48 h.
A further test relates to UACC-257. The test can be described thus: Antiproliferative activity against human UACC257 cells after 48 hrs by MTT assay. The format is functional, cell-based. To be noted: UACC-257, 48 h.
In a further test the test system is UACC-62. The test is described as follows: Antiproliferative activity against human UACC62 cells after 48 hrs by MTT assay. Type of test: functional, cell-based. To be noted: UACC-62, 48 h.
For the next test, the system named is SK-OV-3. The test can be described thus: Anticancer activity against human SKOV3 cells after 48 hrs by SRB assay. To be noted: SK-OV-3, 48 h. Type of test: functional.
The subject of a further test is 786-0. The test is described as follows: Anticancer activity against human 786-0 cells after 48 hrs by SRB assay. The format is functional. To be noted: 786-0, 48 h. Summed up:
(§1)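 NCI five-dose screen. Cells in RPMI 1640 with 5% FBS and 2 mM L-glutamine, seeded at 5000–40,000 cells/well according to doubling time, then pre-incubated 24 h at 37 °C in 5% CO2. Drugs dissolved in DMSO, five concentrations by 10-fold or 1/2-log dilution. Cells fixed with TCA, SRB-stained, A515 read. IC50 solved from [(Ti−Tz)/(C−Tz)]×100 = 50.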
(In general: Sulforhodamine B stains cellular protein and so reports cell mass.)

For the next test, the system named is BT-549. The test is described as follows: Anticancer activity against human BT549 cells after 48 hrs by SRB assay. Type of test: functional. To be noted: BT-549, 48 h. Summed up:
as §1

The test system of a further test is SK-MEL-2. The test is described as follows: Antiproliferative activity against human SK-MEL-2 cells after 48 hrs by MTT assay. To be noted: SK-MEL-2, 48 h. The format is functional, cell-based.
Where [1] appears, read: read-out: LC50 (the source's name).

The term IC50 denotes the point on the concentration scale where inhibition reaches its midpoint. In general, GI50 refers to the concentration that inhibits growth by half. A high value points to lower sensitivity of the cells. Usually TGI stands for the concentration giving total growth inhibition. Higher therefore signals less potent growth arrest. Turning to `O=C(NCCNc1nccc(-c2c(-c3cccc(O)c3)nc3sccn23)n1)c1ccccc1O`, the IC50 in the test on M14 stood at 0.335 µM; in the test with SK-MEL-5, 1.22 µM; in the test with UACC-257 it was 0.651 µM; in the test with UACC-62, 0.161 µM. Also, the results for the GI50 in the test on SK-OV-3, in the test with 786-0 and in the test with BT-549 were 4.31 µM, 6.25 µM and 4.74 µM, respectively. In addition, the TGI with SK-OV-3 was 39.7 µM; in the test on 786-0, 43.1 µM; in the test with BT-549, 34.9 µM. The CC50 in the test with SK-OV-3 (setting [1]), in the test with 786-0 (setting [1]) and in the test on BT-549 (setting [1]) was above 100 µM in each case.
On to `O=C(NCCNc1nccc(-c2c(-c3cccc(O)c3)nc3sccn23)n1)c1ccccc1`, for which the IC50 stood at 0.434 µM with M14; 2.94 µM in the test with SK-MEL-2; 4.15 µM with SK-MEL-5; 0.489 µM in the test on UACC-257; 0.211 µM in the test with UACC-62.

For the origin of these results see ChEMBL document CHEMBL1914423, “New imidazo[2,1-b]thiazole derivatives: synthesis, in vitro anticancer evaluation, and in silico studies” (Eur J Med Chem, 2011).
